In ChEMBL document CHEMBL1141056, “Aqua mediated synthesis of substituted 2-amino-4H-chromenes and in vitro study as antibacterial agents” (Bioorg Med Chem Lett, 2005):

Experiments:
Assay type in all cases: functional, organism-based
[1] = tested on: Escherichia coli; assay: Antibacterial activity against Escherichia coli (ATCC 25922) at concentration 8.0 uM/ml in dimethylformamide, + = resistant
How it was run: (§1)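 Broth microdilution MIC per NCCLS standard protocol. Compounds dissolved in DMF and doubling-diluted in Mueller Hinton broth across 0.5–128 µg/ml; ampicillin run alongside. Inoculum adjusted to McFarland 0.5 and diluted to approx. 5×10^5 cfu/ml final per well. Plates held overnight at 37 °C. Growth scored per concentration: + resistant, − susceptible. Each plate carried broth+inoculum and broth-only control wells.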

[2] = tested on: Staphylococcus aureus; assay: Antibacterial activity against Staphylococcus aureus (ATCC 25923) at concentration 64.0 uM/ml in dimethylformamide, + = resistant; how it was run: as §1
[3] = tested on: Pseudomonas aeruginosa; assay: Antibacterial activity against Pseudomonas aeruginosa (ATCC 27853) at concentration 32.0 uM/ml in dimethylformamide, + = resistant; how it was run: as §1
[4] = tested on: Escherichia coli; assay: Antibacterial activity against Escherichia coli (ATCC 25922) at concentration 1.0 uM/ml in dimethylformamide, + = resistant; how it was run: as §1
[5] = tested on: Pseudomonas aeruginosa; assay: Antibacterial activity against Pseudomonas aeruginosa (ATCC 27853) at concentration 1.0 uM/ml in dimethylformamide, + = resistant; how it was run: as §1
[6] = tested on: Staphylococcus aureus; assay: Antibacterial activity against Staphylococcus aureus (ATCC 25923) at concentration 16.0 uM/ml in dimethylformamide, + = resistant; how it was run: as §1
[7] = tested on: Pseudomonas aeruginosa; assay: Antibacterial activity against Pseudomonas aeruginosa (ATCC 27853) at concentration 64.0 uM/ml in dimethylformamide, + = resistant; how it was run: as §1
[8] = tested on: Pseudomonas aeruginosa; assay: Antibacterial activity against Pseudomonas aeruginosa (ATCC 27853) at concentration 4.0 uM/ml in dimethylformamide, + = resistant; how it was run: as §1
[9] = tested on: Staphylococcus aureus; assay: Antibacterial activity against Staphylococcus aureus (ATCC 25923) at concentration 8.0 uM/ml in dimethylformamide, + = resistant; how it was run: as §1
[10] = tested on: Escherichia coli; assay: Antibacterial activity against Escherichia coli (ATCC 25922) at concentration 0.5 uM/ml in dimethylformamide, + = resistant; how it was run: as §1
[11] = tested on: Escherichia coli; assay: Antibacterial activity against Escherichia coli (ATCC 25922) at concentration 4.0 uM/ml in dimethylformamide, + = resistant; how it was run: as §1
[12] = tested on: Escherichia coli; assay: Antibacterial activity against Escherichia coli (ATCC 25922) at concentration 32.0 uM/ml in dimethylformamide, + = resistant; how it was run: as §1
[13] = tested on: Escherichia coli; assay: Antibacterial activity against Escherichia coli (ATCC 25922) at concentration 16.0 uM/ml in dimethylformamide, + = resistant; how it was run: as §1
[14] = tested on: Staphylococcus aureus; assay: Antibacterial activity against Staphylococcus aureus (ATCC 25923) at concentration 2.0 uM/ml in dimethylformamide, + = resistant; how it was run: as §1
[15] = tested on: Escherichia coli; assay: Antibacterial activity against Escherichia coli (ATCC 25922) at concentration 2.0 uM/ml in dimethylformamide, + = resistant; how it was run: as §1
[16] = tested on: Escherichia coli; assay: Antibacterial activity against Escherichia coli (ATCC 25922) at concentration 64.0 uM/ml in dimethylformamide, + = resistant; how it was run: as §1
[17] = tested on: Pseudomonas aeruginosa; assay: Antibacterial activity against Pseudomonas aeruginosa (ATCC 27853) at concentration 2.0 uM/ml in dimethylformamide, + = resistant; how it was run: as §1
[18] = tested on: Pseudomonas aeruginosa; assay: Antibacterial activity against Pseudomonas aeruginosa (ATCC 27853) at concentration 0.5 uM/ml in dimethylformamide, + = resistant; how it was run: as §1
[19] = tested on: Staphylococcus aureus; assay: Antibacterial activity against Staphylococcus aureus (ATCC 25923) at concentration 32.0 uM/ml in dimethylformamide, + = resistant; how it was run: as §1
[20] = tested on: Staphylococcus aureus; assay: Antibacterial activity against Staphylococcus aureus (ATCC 25923) at concentration 0.5 uM/ml in dimethylformamide, + = resistant; how it was run: as §1
[21] = tested on: Pseudomonas aeruginosa; assay: Antibacterial activity against Pseudomonas aeruginosa (ATCC 27853) at concentration 16.0 uM/ml in dimethylformamide, + = resistant; how it was run: as §1
[22] = tested on: Pseudomonas aeruginosa; assay: Antibacterial activity against Pseudomonas aeruginosa (ATCC 27853) at concentration 8.0 uM/ml in dimethylformamide, + = resistant; how it was run: as §1
[23] = tested on: Staphylococcus aureus; assay: Antibacterial activity against Staphylococcus aureus (ATCC 25923) at concentration 4.0 uM/ml in dimethylformamide, + = resistant; how it was run: as §1
[24] = tested on: Staphylococcus aureus; assay: Antibacterial activity against Staphylococcus aureus (ATCC 25923) at concentration 1.0 uM/ml in dimethylformamide, + = resistant; how it was run: as §1
[25] = tested on: Staphylococcus aureus; assay: Antibacterial activity against Staphylococcus aureus (ATCC 25923)i at concentration 32.0 uM/ml in dimethylformamide, + = resistant; how it was run: as §1

Measured: MIC

N#CC1=C(N)Oc2cc(O)ccc2C1c1ccccc1 (stereo unspecified)
Resistant: [1] | [2] | [3] | [4] | [5] | [6] | [7] | [8] | [9] | [10] | [11] | [12] | [13] | [14] | [15] | [16] | [17] | [18] | [19] | [20] | [21] | [22] | [23] | [24]

N#CC1=C(N)Oc2ccc3ccccc3c2C1c1cc2ccccc2nc1Cl (stereo unspecified)
Resistant: [1] | [3] | [4] | [5] | [6] | [8] | [9] | [10] | [11] | [12] | [13] | [14] | [15] | [16] | [17] | [18] | [20] | [21] | [22] | [25] | [23] | [24]
